SMILES strings stand for the structures. Bounds are passed on as bounds.

The values below come from ChEMBL document CHEMBL2424622, “Development of amino-pyrimidine inhibitors of c-Jun N-terminal kinase (JNK): kinase profiling guided optimization of a 1,2,3-benzotriazole lead” (Bioorg Med Chem Lett, 2013).

Test [1] addresses Fibroblast growth factor receptor 4 (Homo sapiens) (UniProt P22455). Description: Competitive binding affinity to FGFR4 (unknown origin) at 10 uM in presence of ATP relative to control. In a few lines: (§1)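 In vitro ATP-site competition binding assay, part of profiling against a diverse panel of 128 kinases. Each compound was tested at a single concentration of 10 µM. Kinome selectivity was summarized as S15 selectivity scores.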

Test [2] is filed under the species Homo sapiens. Description: Competitive binding affinity to EGFR S752 to I759 deletion mutant (unknown origin) at 10 uM in presence of ATP relative to control.
Test [3] deals with Epidermal growth factor receptor (Homo sapiens), P00533 [G719S]. As to the kind of experiment: Competitive binding affinity to EGFR G719S mutant (unknown origin) at 10 uM in presence of ATP relative to control. In a few lines:
as §1

In test [4] the target is T1, Atypical kinase COQ8B, mitochondrial (Homo sapiens) (UniProt Q96D53).
T1 sequence (whole entry): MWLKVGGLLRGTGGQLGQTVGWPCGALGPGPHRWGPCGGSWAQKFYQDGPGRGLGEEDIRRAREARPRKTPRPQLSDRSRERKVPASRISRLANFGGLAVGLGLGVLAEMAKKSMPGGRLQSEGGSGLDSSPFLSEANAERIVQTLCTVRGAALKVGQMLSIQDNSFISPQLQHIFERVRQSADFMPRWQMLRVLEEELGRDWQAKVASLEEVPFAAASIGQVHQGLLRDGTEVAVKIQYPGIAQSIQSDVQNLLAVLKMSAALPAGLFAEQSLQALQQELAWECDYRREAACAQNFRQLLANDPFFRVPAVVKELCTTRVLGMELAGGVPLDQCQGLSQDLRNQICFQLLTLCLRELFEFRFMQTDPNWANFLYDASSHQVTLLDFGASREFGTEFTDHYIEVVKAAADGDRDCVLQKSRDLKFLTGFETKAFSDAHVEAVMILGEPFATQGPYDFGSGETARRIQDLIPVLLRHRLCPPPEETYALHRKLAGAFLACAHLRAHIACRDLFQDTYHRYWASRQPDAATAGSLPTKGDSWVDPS
Description: Competitive binding affinity to ADCK4 (unknown origin) at 10 uM in presence of ATP relative to control.

Test [5] has as its target T2, Activin receptor type-1 (Homo sapiens) (UniProt Q04771).
T2 sequence (whole entry): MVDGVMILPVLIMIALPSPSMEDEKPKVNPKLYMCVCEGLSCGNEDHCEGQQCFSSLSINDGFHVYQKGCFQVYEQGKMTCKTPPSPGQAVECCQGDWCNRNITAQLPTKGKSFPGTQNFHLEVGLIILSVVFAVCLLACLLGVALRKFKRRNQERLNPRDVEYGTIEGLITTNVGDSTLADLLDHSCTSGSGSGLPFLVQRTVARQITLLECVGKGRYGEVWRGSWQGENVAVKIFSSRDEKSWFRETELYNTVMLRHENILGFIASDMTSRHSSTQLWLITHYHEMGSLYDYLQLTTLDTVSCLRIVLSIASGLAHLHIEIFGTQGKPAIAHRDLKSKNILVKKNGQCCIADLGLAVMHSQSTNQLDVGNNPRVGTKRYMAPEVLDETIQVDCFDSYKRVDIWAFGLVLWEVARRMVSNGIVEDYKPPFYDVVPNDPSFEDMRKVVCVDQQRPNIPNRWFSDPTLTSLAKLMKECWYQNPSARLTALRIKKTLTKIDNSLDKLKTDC
Description: Competitive binding affinity to ACVR1 (unknown origin) at 10 uM in presence of ATP relative to control.

The target in test [6] is Ribosomal protein S6 kinase alpha-4 (Homo sapiens) (UniProt O75676). Description: Competitive binding affinity to RPS6KA4 kinase domain 1 (unknown origin) at 10 uM in presence of ATP relative to control.
In test [7] the target is Ribosomal protein S6 kinase alpha-2 (Homo sapiens) (UniProt Q15349). As to the kind of experiment: Competitive binding affinity to RPS6KA2 kinase domain 2 (unknown origin) at 10 uM in presence of ATP relative to control.
For test [8], the target named is T3, Protein kinase C epsilon type (Homo sapiens) (UniProt Q02156).
T3 sequence (whole entry): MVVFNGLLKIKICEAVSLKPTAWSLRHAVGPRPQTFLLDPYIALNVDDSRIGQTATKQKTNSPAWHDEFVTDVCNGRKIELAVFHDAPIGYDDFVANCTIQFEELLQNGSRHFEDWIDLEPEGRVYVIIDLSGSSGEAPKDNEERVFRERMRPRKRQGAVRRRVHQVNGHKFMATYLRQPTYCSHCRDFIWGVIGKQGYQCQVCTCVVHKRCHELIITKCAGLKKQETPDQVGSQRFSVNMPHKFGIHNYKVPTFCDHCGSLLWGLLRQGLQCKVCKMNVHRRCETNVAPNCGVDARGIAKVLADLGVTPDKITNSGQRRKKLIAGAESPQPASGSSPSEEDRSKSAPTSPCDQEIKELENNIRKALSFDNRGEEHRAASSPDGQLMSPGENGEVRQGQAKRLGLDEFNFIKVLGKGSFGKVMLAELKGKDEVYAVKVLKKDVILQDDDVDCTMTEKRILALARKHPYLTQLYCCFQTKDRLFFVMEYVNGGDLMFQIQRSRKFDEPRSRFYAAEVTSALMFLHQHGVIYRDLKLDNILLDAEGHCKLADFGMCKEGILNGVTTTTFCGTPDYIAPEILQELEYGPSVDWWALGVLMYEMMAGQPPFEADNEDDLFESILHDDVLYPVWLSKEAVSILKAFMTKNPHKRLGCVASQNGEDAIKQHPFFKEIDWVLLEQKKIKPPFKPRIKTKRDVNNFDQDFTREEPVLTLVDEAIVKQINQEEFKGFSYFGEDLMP
As to the kind of experiment: Competitive binding affinity to PRKCE (unknown origin) at 10 uM in presence of ATP relative to control.

The target of test [9] is T4, Serine/threonine-protein kinase NLK (Homo sapiens) (UniProt Q9UBE8).
T4 sequence (whole entry): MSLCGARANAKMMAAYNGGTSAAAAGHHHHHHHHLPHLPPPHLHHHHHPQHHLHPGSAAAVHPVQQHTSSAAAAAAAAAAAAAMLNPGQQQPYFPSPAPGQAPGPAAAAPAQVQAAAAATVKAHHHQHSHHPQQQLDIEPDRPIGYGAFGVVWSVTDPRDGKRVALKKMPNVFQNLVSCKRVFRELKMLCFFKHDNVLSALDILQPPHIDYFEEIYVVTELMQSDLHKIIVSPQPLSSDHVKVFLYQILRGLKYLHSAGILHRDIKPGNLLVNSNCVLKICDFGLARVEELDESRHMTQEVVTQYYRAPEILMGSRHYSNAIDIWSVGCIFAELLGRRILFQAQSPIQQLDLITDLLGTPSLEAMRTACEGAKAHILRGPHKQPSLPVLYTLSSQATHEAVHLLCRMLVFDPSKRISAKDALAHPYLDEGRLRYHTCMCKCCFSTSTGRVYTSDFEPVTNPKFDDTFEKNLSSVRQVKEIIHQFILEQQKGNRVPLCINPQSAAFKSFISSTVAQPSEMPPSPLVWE
As to the kind of experiment: Competitive binding affinity to NLK (unknown origin) at 10 uM in presence of ATP relative to control.

Fibroblast growth factor receptor 4 (Homo sapiens), sequence (P22455 22-802 limits assumed): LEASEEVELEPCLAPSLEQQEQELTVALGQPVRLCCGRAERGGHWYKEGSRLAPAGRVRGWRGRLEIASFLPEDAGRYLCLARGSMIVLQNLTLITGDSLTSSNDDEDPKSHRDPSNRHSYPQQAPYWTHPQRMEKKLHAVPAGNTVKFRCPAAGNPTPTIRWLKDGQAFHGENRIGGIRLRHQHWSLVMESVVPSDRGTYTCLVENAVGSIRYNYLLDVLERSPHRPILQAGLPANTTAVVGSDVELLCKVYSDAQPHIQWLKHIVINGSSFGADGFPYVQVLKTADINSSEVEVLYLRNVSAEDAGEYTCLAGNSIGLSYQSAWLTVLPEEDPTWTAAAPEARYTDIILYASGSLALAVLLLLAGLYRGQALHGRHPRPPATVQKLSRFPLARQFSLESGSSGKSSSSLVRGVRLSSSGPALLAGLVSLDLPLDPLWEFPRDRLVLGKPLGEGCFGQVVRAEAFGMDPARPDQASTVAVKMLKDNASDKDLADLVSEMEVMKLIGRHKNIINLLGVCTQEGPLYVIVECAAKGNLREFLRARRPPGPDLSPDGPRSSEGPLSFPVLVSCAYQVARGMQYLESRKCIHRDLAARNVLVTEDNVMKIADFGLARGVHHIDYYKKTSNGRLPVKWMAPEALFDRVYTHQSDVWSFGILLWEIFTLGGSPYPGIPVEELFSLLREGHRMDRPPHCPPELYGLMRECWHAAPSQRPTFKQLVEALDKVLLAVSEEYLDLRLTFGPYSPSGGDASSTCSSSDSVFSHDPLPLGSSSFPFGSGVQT
Ribosomal protein S6 kinase alpha-2 (Homo sapiens), sequence (Q15349 whole entry, the tested form may be a part): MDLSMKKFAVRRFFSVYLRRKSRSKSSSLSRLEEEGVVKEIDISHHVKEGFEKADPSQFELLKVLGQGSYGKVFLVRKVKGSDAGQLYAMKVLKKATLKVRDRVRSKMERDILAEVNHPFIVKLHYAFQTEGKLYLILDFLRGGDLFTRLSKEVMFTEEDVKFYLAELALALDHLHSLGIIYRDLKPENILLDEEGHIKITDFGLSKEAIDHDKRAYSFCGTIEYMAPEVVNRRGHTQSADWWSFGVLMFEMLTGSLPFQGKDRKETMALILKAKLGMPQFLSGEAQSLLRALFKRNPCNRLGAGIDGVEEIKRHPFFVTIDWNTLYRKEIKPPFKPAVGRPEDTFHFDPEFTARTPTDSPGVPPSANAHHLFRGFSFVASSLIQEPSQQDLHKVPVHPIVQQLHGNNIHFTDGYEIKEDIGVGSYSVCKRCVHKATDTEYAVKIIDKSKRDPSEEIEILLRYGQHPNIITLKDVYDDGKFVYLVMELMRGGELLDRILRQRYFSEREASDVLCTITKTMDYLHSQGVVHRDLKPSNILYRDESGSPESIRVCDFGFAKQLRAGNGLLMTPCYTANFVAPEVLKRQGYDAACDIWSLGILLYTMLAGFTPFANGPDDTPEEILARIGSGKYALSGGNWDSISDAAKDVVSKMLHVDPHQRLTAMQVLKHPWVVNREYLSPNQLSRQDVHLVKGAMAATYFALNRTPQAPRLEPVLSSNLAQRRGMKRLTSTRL
Ribosomal protein S6 kinase alpha-4 (Homo sapiens), sequence (O75676 whole entry, looked up, the tested form may be a part): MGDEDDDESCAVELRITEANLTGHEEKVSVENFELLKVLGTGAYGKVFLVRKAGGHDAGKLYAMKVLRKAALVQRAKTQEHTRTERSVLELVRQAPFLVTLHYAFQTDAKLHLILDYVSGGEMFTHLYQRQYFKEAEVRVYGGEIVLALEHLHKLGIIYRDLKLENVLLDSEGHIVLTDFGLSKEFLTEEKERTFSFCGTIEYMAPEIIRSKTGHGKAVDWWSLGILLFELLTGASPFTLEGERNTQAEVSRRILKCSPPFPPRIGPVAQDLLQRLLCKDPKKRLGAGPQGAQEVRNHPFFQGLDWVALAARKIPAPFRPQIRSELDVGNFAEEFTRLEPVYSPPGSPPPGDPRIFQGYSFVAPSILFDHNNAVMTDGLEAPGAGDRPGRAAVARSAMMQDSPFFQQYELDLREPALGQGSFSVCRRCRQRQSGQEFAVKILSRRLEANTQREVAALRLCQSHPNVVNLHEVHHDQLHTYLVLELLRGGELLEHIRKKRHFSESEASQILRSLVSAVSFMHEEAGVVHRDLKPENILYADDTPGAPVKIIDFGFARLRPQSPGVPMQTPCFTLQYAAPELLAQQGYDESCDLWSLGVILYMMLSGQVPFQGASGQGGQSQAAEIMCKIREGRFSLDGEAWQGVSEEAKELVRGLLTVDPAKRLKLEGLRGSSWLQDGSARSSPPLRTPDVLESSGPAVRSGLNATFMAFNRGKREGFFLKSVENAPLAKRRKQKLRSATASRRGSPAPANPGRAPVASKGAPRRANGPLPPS
Epidermal growth factor receptor (Homo sapiens), P00533 [G719S], sequence (P00533 whole entry G719S): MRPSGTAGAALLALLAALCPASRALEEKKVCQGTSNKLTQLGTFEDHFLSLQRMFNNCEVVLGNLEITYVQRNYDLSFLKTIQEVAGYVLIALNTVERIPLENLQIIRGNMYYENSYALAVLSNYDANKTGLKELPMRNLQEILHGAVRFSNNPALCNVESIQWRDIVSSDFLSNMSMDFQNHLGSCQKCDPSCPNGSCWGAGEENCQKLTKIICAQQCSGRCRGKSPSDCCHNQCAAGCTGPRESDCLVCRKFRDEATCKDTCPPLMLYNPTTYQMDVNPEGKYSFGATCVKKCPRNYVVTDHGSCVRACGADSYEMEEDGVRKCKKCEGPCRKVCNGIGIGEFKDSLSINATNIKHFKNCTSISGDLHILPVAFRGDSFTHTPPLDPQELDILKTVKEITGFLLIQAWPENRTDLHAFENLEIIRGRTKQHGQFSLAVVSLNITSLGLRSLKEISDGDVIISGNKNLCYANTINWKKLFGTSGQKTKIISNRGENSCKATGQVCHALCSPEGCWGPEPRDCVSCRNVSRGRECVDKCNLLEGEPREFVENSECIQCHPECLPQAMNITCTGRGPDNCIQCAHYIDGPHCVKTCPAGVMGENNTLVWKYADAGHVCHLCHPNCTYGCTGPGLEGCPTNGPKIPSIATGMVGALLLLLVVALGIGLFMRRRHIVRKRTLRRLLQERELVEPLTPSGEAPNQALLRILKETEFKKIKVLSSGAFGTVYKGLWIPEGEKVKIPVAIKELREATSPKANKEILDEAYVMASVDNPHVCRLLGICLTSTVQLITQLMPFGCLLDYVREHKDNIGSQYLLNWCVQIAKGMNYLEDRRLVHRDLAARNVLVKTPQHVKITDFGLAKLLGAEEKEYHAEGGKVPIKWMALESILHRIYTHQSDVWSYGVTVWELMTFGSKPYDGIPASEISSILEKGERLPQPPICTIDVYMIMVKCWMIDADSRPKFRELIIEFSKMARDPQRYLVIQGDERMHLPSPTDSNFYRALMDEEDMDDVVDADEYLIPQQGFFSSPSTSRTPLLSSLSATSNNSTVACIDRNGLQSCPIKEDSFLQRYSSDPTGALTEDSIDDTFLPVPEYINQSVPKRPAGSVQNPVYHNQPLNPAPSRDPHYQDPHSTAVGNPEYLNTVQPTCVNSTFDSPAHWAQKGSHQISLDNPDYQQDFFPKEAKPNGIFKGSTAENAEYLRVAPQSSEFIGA

Broadly, the inhibition is the drop in the measured response relative to a control, in per cent. With `O[C@H]1CC[C@H](Nc2nccc(-n3ccc4ccccc43)n2)CC1`, the inhibition in [1] was less than 50%; in test [2] it was less than 50%; in test [3], less than 50%; in test [4], 76%; in test [5], less than 50%; in test [6], less than 50%. The inhibition in test [7], in test [8] and in test [9] was less than 50% throughout.

Take `O[C@H]1CC[C@H](Nc2nccc(-n3nnc4ccccc43)n2)CC1`: the inhibition in test [1] was less than 50%; in [2] it was less than 50%; in test [3] it was less than 50%; in test [4], 70%; in [5], less than 50%; in test [6] it was less than 50%. The inhibition in [7] is 87%; in [8] it was less than 50%; in test [9], less than 50%.

In the case of `CS(=O)(=O)CCCOc1cccc2c1ccn2-c1ccnc(N[C@H]2CC[C@H](C(=O)N3CCC(O)CC3)CC2)n1`, the inhibition in test [4] was greater than 85%.

Consider `O[C@H]1CC[C@H](Nc2nccc(-n3ncc4ccccc43)n2)CC1`, for which the inhibition in [1] is less than 50%; in test [2] it was less than 50%; in test [3], less than 50%; in test [4], 79%; in test [5], less than 50%; in test [6] it was less than 50%. Besides, the inhibition in test [7], in [8] and in test [9] was less than 50% throughout.

Take `O[C@H]1CC[C@H](Nc2nccc(-c3n[nH]c4ccccc34)n2)CC1`: the inhibition in test [1] was less than 50%; in test [2], less than 50%; in [3], less than 50%; in test [4], 74%; in test [5], less than 50%; in [6] it was 99%. Moreover, the inhibition in [9] came out at 90%.
